In the library only some 3.1% were active in any assay of this set; here they are far more common.
PHOSPHO1 inh = PubChem AID 1565. 1.1% of 290,000 active. recombinant PHOSPHO1, absorbance phosphatase assay. inhibition, % at 13.3 µM. Phosphoethanolamine/phosphocholine phosphatase (Homo sapiens), Q8TCT1; in the data active = inhibition above about 60%
Target sequence (Q8TCT1 whole entry, looked up): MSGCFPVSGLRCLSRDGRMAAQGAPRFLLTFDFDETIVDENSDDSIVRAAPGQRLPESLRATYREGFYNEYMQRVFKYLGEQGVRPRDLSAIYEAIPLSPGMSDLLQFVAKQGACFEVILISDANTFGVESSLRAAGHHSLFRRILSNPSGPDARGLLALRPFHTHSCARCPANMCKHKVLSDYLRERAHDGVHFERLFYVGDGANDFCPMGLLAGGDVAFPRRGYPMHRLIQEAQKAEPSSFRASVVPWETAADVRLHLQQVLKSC
NS3 helicase inh = inhibitors of HCV NS3 helicase, primary screen, biochemical, Cy5 molecular beacon fluorescence. Hepatitis C virus NS3 helicase. NS3 helicase DNA unwinding. inhibition, % at 10.9 µM. 0.56% of 290,000 active;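 active = inhibition above the mean of all tested compounds plus 3 SD, set per campaign, cut at about 35% in these data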
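Assay system – hepatitis C virus NS3 helicase domain fragment enzyme · Buffer or medium – MOPS pH 6.5, MgCl2, DTT, Tween20, BSA · Reagent – Cy5/quencher beacon DNA duplex and ATP to start · Compound – single 10.9 µM dose · Timing – 1 h at 25 °C · Technique – Cy5 beacon fluorescence read at start and 1 h · Measure – % inhibition of unwinding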
SUMO HTRF inh = inhibitors of in vitro SUMOylation cascade, primary screen, biochemical, HTRF, uHTS | SUMO-conjugating enzyme UBC9 (Homo sapiens), P63279 | HTRF SUMOylation assay, SAE1/SAE2 + UBC9 | inhibition, % at 35 µM | 0.36% of 290,000 active; in the data active = inhibition above about 50%, passing the limit was not always enough
Target sequence (P63279 whole entry, looked up): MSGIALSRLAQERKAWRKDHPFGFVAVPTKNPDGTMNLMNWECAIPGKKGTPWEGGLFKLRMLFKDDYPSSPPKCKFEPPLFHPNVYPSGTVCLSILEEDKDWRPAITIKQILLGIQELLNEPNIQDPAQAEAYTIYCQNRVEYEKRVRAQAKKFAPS
VIM-2 inhibitor = VIM-2 metallo-beta-lactamase inhibitors, primary screen, biochemical, epi-absorbance readout, Pseudomonas aeruginosa enzyme | purified VIM-2, nitrocefin hydrolysis, epi-absorbance fluorescence | AID 1527, 2009 | 0.89% of 290,000 active | inhibition, % at 5.6 µM;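 active = inhibition above the mean of all tested compounds plus 3 SD, cutoff set per screening run, cut at about 7.5% in these data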;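 note: red hydrolysis product quenches plate fluorescence so inhibitors raise well fluorescence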
IMP-1 inh = IMP-1 metallo-beta-lactamase inhibitors, primary screen, biochemical, epi-absorbance readout, Pseudomonas aeruginosa enzyme; metallo-beta-lactamase IMP-1 (Pseudomonas aeruginosa); purified IMP-1, nitrocefin hydrolysis, epi-absorbance fluorescence; inhibition, % at 5.6 µM; 0.45% of 290,000 active; AID 1556, 2009;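 active = inhibition above the mean plus 3 SD of all compounds in the same screening run, cut at about 4.5% in these data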
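System: purified recombinant IMP-1 beta-lactamase. Medium: Zinc- and detergent-supplemented HEPES buffer, pH 7.1. Compound: one 5.6 µM dose […]. Schedule: 15 min preincubation plus 25 min reaction at 25 °C. Technique: Epi-absorbance fluorescence, 480 nm excitation, 530 nm emission.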
HCV core dimer = inhibitors of HCV core protein dimerization, primary screen, biochemical, TR-FRET, high-throughput. 0.33% of 300,000 active. TR-FRET GST/Flag-core106 dimerization, 1536-well. inhibition, % at 5 µM. AID 1899, 2009;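 active = inhibition above the mean of all tested compounds plus 3 SD, set per screening campaign, cut at about 45% in these data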
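Material: GST/Flag-tagged HCV core106 proteins. Incubation: 4 h, 22.5 °C incubation. Read-out basis: inhibition (%) from 671 over 617 nm ratio. Measured by: TR-FRET, excitation 340 nm, emission 617 and 671 nm.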
A number is an active result; i = inactive; nt = no result given.

SMILES | PHOSPHO1 inh | NS3 helicase inh | SUMO HTRF inh | VIM-2 inhibitor | IMP-1 inh | HCV core dimer
O=C(Nc1ccc2[nH]c3c(c2c1)CCCC3)c1ccco1 | i | i | i | i | i | 47.5
Cc1noc(C)c1CS(=O)(=O)c1ccc([N+](=O)[O-])cc1 | i | i | i | i | i | i
CCOC(=O)c1cnc(-n2nc(C)cc2C)nc1NCCc1ccccc1 | i | i | i | 9.6 | i | i
O=c1oc2c(CN3CCOCC3)c(O)ccc2c2c1CCCC2 | i | i | i | i | i | i
CC(C(=O)NC1C(=O)N2C(C(=O)O)=C(CSc3nnnn3C)CSC12)n1cc(Cl)cn1 (stereo unspecified) | i | i | i | i | i | i
CC(C)OCCCNC(=O)CN1C(=O)c2cccc3cccc1c23 | i | i | i | i | i | i
COc1cc(NC(=O)Nc2ccccc2OC)c(OC)cc1NC(=O)CN1CCCCC1 | i | i | i | i | 4.7 | i
CCOc1ccccc1NC(=O)NNC(=O)CCc1ccc(OC)cc1 | i | i | i | i | i | nt
C=CCN=C1S/C(=C\c2ccc(N(C)C)cc2)C(=O)N1CC=C | i | i | i | i | i | i
CCN1CCN(Cc2c3ccccc3cc3ccccc23)CC1 | i | i | i | i | i | i
Cc1cc(C)c2c(N)c(C(=O)C(C)(C)C)sc2n1 | i | i | i | i | i | i
O=S(=O)(NC1CCCCC1)c1ccc(Br)s1 | i | i | i | i | i | i
CCN(CC)c1ccc(Nc2nc(N3CCOCC3)c3ccccc3n2)cc1 | i | i | i | i | i | i
CCOC(=O)C1(Cc2cccc(F)c2)CCN(C(=O)c2ccoc2C)CC1 | 63 | i | i | i | i | i
O=C(NC(=S)Nc1cccc(S(=O)(=O)NC2=NCCC2)c1)c1cc(-c2ccco2)nc2ccccc12 | i | i | i | i | i | i
CCCc1cc(=O)oc2cc(OCC(=O)NC3CCN(Cc4ccccc4)CC3)ccc12 | i | i | i | i | i | i
Cc1cccc(NC2=NCC(=O)N2Cc2ccccc2)c1 | i | i | i | i | 8.6 | i
Cc1ccc(S(=O)(=O)NC(=O)c2ccccc2C)cc1 | i | i | i | i | i | i
Cc1ccc(-c2ccc(/C=N/N3C(=O)C4C5C=CC(C6CC56)C4C3=O)o2)c([N+](=O)[O-])c1 (stereo unspecified) | 69.4 | i | i | i | i | i
CCOC(=O)c1cnc(-n2nc(C)cc2C)nc1NC1CCCC1 | i | i | i | 8.4 | i | i
Nc1nnc(-c2cc3c(ccc4ccccc43)oc2=O)s1 | i | i | 66 | i | i | nt
CC(C)n1c(-c2ccccc2F)n[nH]c1=S | i | i | i | i | 5.0 | i
CCC(=O)Nc1cccc(C(=O)c2ccc(C)c(C)c2)c1 | i | i | i | i | i | i
CCOc1ccc(CCNC(=O)c2ccc(S(=O)(=O)N3CCCC3)cc2)cc1OCC | nt | nt | nt | nt | nt | i
CCN(CC)c1nc(-c2ccccn2)nc(-c2ccccc2)c1C#N | i | i | i | i | i | i
SMILES | PHOSPHO1 inh | NS3 helicase inh | SUMO HTRF inh | VIM-2 inhibitor | IMP-1 inh | HCV core dimer
O=S(=O)(Nc1ccccc1N1CCCCC1)c1ccc(F)cc1 | i | i | i | i | 4.7 | i
COc1ccc(C2/C(=C(/O)c3ccc(C)cc3)C(=O)C(=O)N2c2ccccn2)cc1 (stereo unspecified) | i | i | i | i | i | i
CC(=O)C1=C(C)NC(SCC(=O)c2ccc(Cl)cc2Cl)=C(C#N)C1c1ccco1 (stereo unspecified) | 74.0 | i | i | i | i | i
CCc1nnc(NC(=O)CSc2nnc(-c3cc4ccccc4cc3O)n2CC)s1 | i | i | i | i | i | i
CC(C)C1Cc2c(C#N)c(N)n(C)c(=S)c2CO1 (stereo unspecified) | 68 | i | i | i | i | i
COc1ccc(OC)c(NC(=O)CSc2ncccn2)c1 | 76 | i | i | i | i | i
CCOC(=O)CSC1=C(C#N)C(=O)NC(c2ccc(OC)c(OC)c2)S1 (stereo unspecified) | 98 | i | i | i | i | i

High-throughput results from PubChem.
